An excerpt weighted towards active compounds, which were near 2.2% of everything screened.
GRK2 inh: blocks RNA aptamer binding to human GRK2 | actives 0.59% (n = 330,000) | P25098 | inhibition of aptamer binding, % at 10 µM | bead flow cytometry, FAM-aptamer displacement from GRK2 | AID 488847;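 active = inhibition of aptamer binding above 40%, roughly 3 SD of noise, on plates passing a quality check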;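 also: median bead fluorescence of bound FAM aptamer so fluorescent compounds give negative values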
Target sequence (P25098 whole entry, looked up): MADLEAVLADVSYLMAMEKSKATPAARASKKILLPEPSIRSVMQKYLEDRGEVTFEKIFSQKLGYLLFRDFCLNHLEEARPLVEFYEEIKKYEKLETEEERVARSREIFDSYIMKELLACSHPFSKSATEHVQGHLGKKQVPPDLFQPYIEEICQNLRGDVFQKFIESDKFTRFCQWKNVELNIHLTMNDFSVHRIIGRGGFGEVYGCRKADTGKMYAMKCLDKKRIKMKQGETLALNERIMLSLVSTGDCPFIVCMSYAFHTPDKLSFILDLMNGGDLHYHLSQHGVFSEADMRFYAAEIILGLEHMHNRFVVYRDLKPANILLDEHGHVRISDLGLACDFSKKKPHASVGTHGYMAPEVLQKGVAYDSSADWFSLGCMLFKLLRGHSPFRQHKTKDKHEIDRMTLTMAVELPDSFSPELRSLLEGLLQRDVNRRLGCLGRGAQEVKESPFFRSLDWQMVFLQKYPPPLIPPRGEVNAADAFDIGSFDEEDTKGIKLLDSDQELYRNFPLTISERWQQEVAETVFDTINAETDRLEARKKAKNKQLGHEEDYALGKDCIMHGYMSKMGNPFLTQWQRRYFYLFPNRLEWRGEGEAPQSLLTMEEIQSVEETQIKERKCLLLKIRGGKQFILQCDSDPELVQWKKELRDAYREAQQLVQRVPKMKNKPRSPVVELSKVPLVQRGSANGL
core dimer inh: blocks dimerization of HCV core protein | TR-FRET GST/Flag-core106 dimerization, 1536-well | inhibition, % at 5 µM | actives 0.33% (n = 300,000) | AID 1899;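 active = inhibition above the mean of all tested compounds plus 3 SD, set per screening campaign, cut at about 45% in these data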
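System: GST/Flag-tagged HCV core106 proteins. Incubation: compound-protein-antibody incubation 4 h at 22.5 °C. Technique: HTRF with 340 nm excitation, 617/671 nm emission. Medium: KF-containing HEPES buffer, pH 7.45, DTT, CHAPS, BSA. Read-out: inhibition (%) from 671 over 617 nm ratio. Also added: Eu(K)-anti-GST 90 ng/mL plus XL665-anti-Flag 1 µg/mL.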
DAGLB inhibitor: diacylglycerol lipase beta (human) inhibition | inhibition, % at 5.17 µM | Q8NCG7 | HEK293T DAGLB membrane lysate, EnzChek fluorogenic substrate | actives 0.059% (n = 340,000); in the data active = inhibition above about 34%
GPR7 antag: antagonists of human GPR7 (neuropeptides B/W receptor 1); actives 1.1% (n = 290,000); GPR7-expressing cells, fluorescence antagonist assay; AID 1861; inhibition, % at 4.4 µM; P48145; in the data active = inhibition above about 16%, passing the limit was not always enough;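 also: cells stimulated with the agonist NPW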
DNA FID counter-1: fluorescent intercalator displacement, NS3 helicase counter-screen. DNA fluorescent intercalator displacement, fluorescence. inhibition, % at 7.9 µM. actives 0.17% (n = 290,000);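 also: higher means more ethidium bromide displaced from hairpin DNA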
NS3 helicase inh: inhibitors of Hepatitis C virus NS3 helicase | NS3 helicase DNA unwinding, Cy5 molecular beacon fluorescence | inhibition, % at 10.9 µM | actives 0.56% (n = 290,000) | AID 1800;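 active = inhibition above the mean of all tested compounds plus 3 SD, set per campaign, cut at about 35% in these data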
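Test system: hepatitis C virus NS3 helicase domain fragment enzyme. Also added: annealed dual-labelled DNA beacon duplex, ATP-started. Timing: 60 min unwinding reaction at 25 °C after ATP addition. Technique: Cy5 fluorescence. Measure: % inhibition of unwinding.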
NS3 helicase cf: confirmation of Hepatitis C virus NS3 helicase inhibitors; inhibition, % at 10.9 µM; shares compounds with NS3 helicase inh; AID 1943; actives 31% (n = 1,600); NS3 helicase DNA unwinding, Cy5 molecular beacon fluorescence;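 active = inhibition above the mean of all tested compounds plus 3 SD, cutoff set per campaign, cut at about 36% in these data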
DNA FID counter-2: intercalator displacement, NS3 helicase counter-screen | actives 4% (n = 1,600) | shares compounds with NS3 helicase inh | AID 1945 | inhibition, % at 7.9 µM | DNA fluorescent intercalator displacement, fluorescence;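 also: higher means more displacement of ethidium bromide from the DNA hairpin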
DNA FID DR: displaces fluorescent intercalator from DNA, HCV helicase counter-screen; shares compounds with NS3 helicase inh; fluorescent intercalator displacement from DNA, fluorescence; IC50, µM; 120 tested, under 10 active; AID 2172; call rule not given here
Large screens that a line does not name were inactive (follow-up assays come after a bar, where shown). Rule as the data show it, unless noted: active = inhibition above about 37%; inactive = the rest.

Nc1ccccc1SCC(=O)Nc1ccc2c(c1)OCCO2	none
Cc1cc(C(=O)CSc2nc3ccccc3c(=O)n2C)c(C)n1Cc1ccc2c(c1)OCO2	NS3 helicase inh 40.0 | NS3 helicase cf inactive | DNA FID counter-2 inactive
CN(C)c1ccc(CN(C(=O)/C=C/c2ccco2)C2CCS(=O)(=O)C2)cc1 (stereo unspecified)	none (no result: DAGLB inhibitor)
O=C1/C(=C/c2ccco2)SC(=S)N1C1CCS(=O)(=O)C1 (stereo unspecified)	NS3 helicase inh 38 | NS3 helicase cf inactive | DNA FID counter-2 inactive
CCc1cc2c(SCC(=O)N3CCN(C(=O)c4cccs4)CC3)ncnc2s1	none (no result: GRK2 inh, core dimer inh, GPR7 antag, DNA FID counter-1, NS3 helicase inh)
NS(=O)(=O)c1ccc(CCNC(=O)c2ccc(Cl)s2)cc1	none
CC(=O)Nc1ccc(NC(=O)C(C)OC(=O)C2CCCCC2)cc1 (stereo unspecified)	none (no result: core dimer inh, GPR7 antag, DNA FID counter-1, NS3 helicase inh)
COc1ccc(-c2nc(=S)c3c([nH]2)Oc2ccc(C)cc2C3)cc1O	NS3 helicase inh 53 | NS3 helicase cf inactive | DNA FID counter-2 inactive
O=C(C1=C(O)C(=O)N(Cc2ccco2)C1c1cccc(Cl)c1)c1ccco1 (stereo unspecified)	NS3 helicase inh 48.3 | NS3 helicase cf inactive | DNA FID counter-2 inactive
CC(=O)N1c2ccc(S(=O)(=O)NCCC(=O)NCCc3ccc(C)cc3)cc2CC1C (stereo unspecified)	none
CCOC(=O)/C=C(C)\C=C\c1c[nH]c2ccccc12	NS3 helicase inh 45.4 | NS3 helicase cf inactive | DNA FID counter-2 inactive
O=C(CNC(=O)c1ccc(Br)o1)NNC(=O)COc1ccccc1Cl	none (no result: core dimer inh, GPR7 antag, DNA FID counter-1, NS3 helicase inh)
Cc1ccc(C)c(N2CCN(C(=O)c3ccc4nc(-c5ccco5)c(-c5ccco5)nc4c3)CC2)c1	NS3 helicase inh 37 | NS3 helicase cf 76 | DNA FID counter-2 inactive | DNA FID DR inactive
O=C1NC(=S)SC1=Cc1ccccc1Br	none (no result: GRK2 inh, core dimer inh, GPR7 antag, DNA FID counter-1, NS3 helicase inh)
O=C1C(=C2CCCCC2)SC(=S)N1Cc1ccco1	NS3 helicase inh 71.5 | NS3 helicase cf inactive | DNA FID counter-2 inactive
Cc1cccc(-c2nc3ccccc3c(=O)n2NC(=S)N(C)C)c1	NS3 helicase inh 39 | NS3 helicase cf inactive | DNA FID counter-2 inactive
O=C(O)/C(=C\c1ccco1)NC(=O)c1cccc2ccccc12	NS3 helicase inh 53.2 | NS3 helicase cf inactive | DNA FID counter-2 inactive
O=C(NC(Cc1ccccc1)C(=O)O)/C(=C\c1ccco1)NC(=O)c1ccccc1 (stereo unspecified)	NS3 helicase inh 36.5 | NS3 helicase cf 54.1 | DNA FID counter-2 inactive
Cc1ccc(-c2csc(NC(=O)c3ccccc3Cl)c2C(=O)O)cc1	NS3 helicase inh 39 | NS3 helicase cf 77 | DNA FID counter-2 inactive
CS(=O)(=O)N(CC(N)=O)c1cccc(Br)c1	none
Cc1ccc(/C=C2\SC(=S)N(CC3CCCO3)C2=O)o1 (stereo unspecified)	none
Cn1c2c(c3ccccc31)CCN1CCC[C@]21c1ccccc1	none
CC(=O)C1(C)C(=O)N(c2ccc(F)cc2)C(=O)N1c1ccc(F)cc1 (stereo unspecified)	none (no result: GRK2 inh, core dimer inh, GPR7 antag, DNA FID counter-1, NS3 helicase inh)
Cc1ccc(S(=O)(=O)Nc2ccc(Br)cc2/C=N/n2cnnc2)cc1	NS3 helicase inh 36 | NS3 helicase cf 38 | DNA FID counter-2 inactive
COc1ccc(N/C(N)=N/c2nc(C)cc(C)n2)cc1	none (no result: GRK2 inh, core dimer inh, GPR7 antag, DNA FID counter-1, NS3 helicase inh)
N/C(=N\OC(=O)C1CCCCC1)c1ccncc1	none
O=c1ccc(N=Nc2ccccc2)ccc1O	NS3 helicase inh 50.9 | NS3 helicase cf 47.7 | DNA FID counter-2 inactive | DNA FID DR inactive

Compound activity as filed in PubChem.
